Source: ChEMBL document CHEMBL2040794, “Synthesis and structure-activity analysis of new phosphonium salts with potent activity against African trypanosomes” (J Med Chem, 2012)

Key:
[1] = Cytotoxicity against human HEK cells after 3 days by alamar blue assay; assay type: cell-based, HEK293; settings: Homo sapiens, HEK293, 72 h
Outline: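 Human embryonic kidney cells tested by resazurin (Alamar blue) assay: 48 h with compound, then 24 h more after dye addition, single reading; EC₅₀ derived.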

[2] = Selectivity index, ratio of EC50 for rat L6 cells to EC50 for Trypanosoma brucei rhodesiense STIB900; assay type: toxicity, cell-based; settings: L6 cells, read-out: Ratio EC50
Outline: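 Ratio of EC₅₀ in L6 cells to EC₅₀ against T. b. rhodesiense STIB900, both from Alamar blue assays.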

[3] = tested on: Trypanosoma brucei brucei; assay: Antitrypanosomal activity against diminazene-, pentamidine-, and melaminophenyl arsenical-resistant HAPT1-deficient Trypanosoma brucei brucei B48 after 3 days by alamar blue assay; assay type: functional, organism-based; settings: Trypanosoma brucei, B48, 72 h
Outline: (§1)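 Bloodstream-form T. b. brucei (wild-type s427; TbAT1-KO, made from s427 by TbAT1 deletion; B48, selected from TbAT1-KO in vitro on pentamidine, lacking functional HAPT1). Cells were exposed to compound for 48 h, then resazurin (Alamar blue) was added for a further 24 h. A single fluorescence reading gave EC50.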

[4] = tested on: Trypanosoma brucei rhodesiense; assay: Antitrypanosomal activity against Trypanosoma brucei rhodesiense STIB900 infected in rat L6 cells after 72 hrs by alamar blue assay; assay type: functional, organism-based; settings: Trypanosoma brucei, STIB900, 72 h
[5] = tested on: Trypanosoma brucei brucei; assay: Antitrypanosomal activity against diminazene aceturate-resistant TbAT1 gene-deficient Trypanosoma brucei brucei AT1-KO after 3 days by alamar blue assay; assay type: functional, organism-based; settings: Trypanosoma brucei, AT1-KO, 72 h; outline: as §1
[6] = tested on: Trypanosoma brucei brucei; assay: Resistance factor, ratio of EC50 for diminazene-, pentamidine-, and melaminophenyl arsenical-resistant HAPT1-deficient Trypanosoma brucei brucei B48 to EC50 for wild type Trypanosoma brucei brucei Lister 427; assay type: functional
Outline: (§2)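 Resistance factor is the EC50 in the resistant line (TbAT1-KO or B48) divided by the EC50 in wild-type s427. […] Resistant and wild-type EC50s were compared by Student t-test.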

[7] = tested on: L6; assay: Cytotoxicity against rat L6 cells after 72 hrs by alamar blue assay; assay type: cell-based; settings: Rattus norvegicus, L6, 72 h
[8] = tested on: Trypanosoma brucei brucei; assay: Resistance factor, ratio of EC50 for diminazene aceturate-resistant TbAT1 gene-deficient Trypanosoma brucei brucei AT1-KO to EC50 for wild type Trypanosoma brucei brucei Lister 427; assay type: functional; outline: as §2
[9] = tested on: Trypanosoma brucei brucei; assay: Antitrypanosomal activity against wild type Trypanosoma brucei brucei Lister 427 after 3 days by alamar blue assay; assay type: functional, organism-based; settings: Trypanosoma brucei, Lister 427, 72 h; outline: as §1
[10] = Selectivity index, ratio of EC50 for human HEK cells to EC50 for wild type Trypanosoma brucei brucei Lister 427; assay type: toxicity, cell-based, HEK293; settings: HEK cells, read-out: Ratio EC50
Outline: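 Ratio of EC₅₀ in HEK cells to EC₅₀ in wild-type T. b. brucei s427, both from resazurin assays.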

Row | SMILES | EC50 [1] [µM] | selectivity ratio [2] | EC50 [3] [µM] | EC50 [4] [µM] | EC50 [5] [µM] | Ratio EC50 [6] | EC50 [7] [µM] | Ratio EC50 [8] | EC50 [9] [µM] | selectivity ratio [10]
1 | COc1ccccc1[P+](Cc1ccc(C(=O)c2ccc(C[P+](c3ccccc3)(c3ccccc3OC)c3ccccc3OC)cc2)cc1)(c1ccccc1)c1ccccc1OC.[Br-].[Br-] | 107 | 28 | 0.19 | 0.23 | 0.32 | 0.8 | 6.4 | 1.3 | 0.24 | 438
2 | Cc1cccc([P+](Cc2ccc(Oc3ccc(C[P+](c4cccc(C)c4)(c4cccc(C)c4)c4cccc(C)c4)cc3)cc2)(c2cccc(C)c2)c2cccc(C)c2)c1.[Br-].[Br-] | 45.4 | 1.9 | 0.088 | 0.488 | 0.043 | 1.5 | 0.942 | 0.7 | 0.057 | 792
3 | C[P+](Cc1ccc(C(=O)c2ccc(C[P+](C)(c3ccccc3)c3ccccc3)cc2)cc1)(c1ccccc1)c1ccccc1.[Br-].[Br-] | > 300 | 177 | 2.05 | 0.656 | 2.08 | 1.3 | 116 | 1.4 | 1.53 | > 200
4 | O=C(c1ccc(C[P+](c2cccc3ccccc23)(c2cccc3ccccc23)c2cccc3ccccc23)cc1)c1ccc(C[P+](c2cccc3ccccc23)(c2cccc3ccccc23)c2cccc3ccccc23)cc1.[Br-].[Br-] | 92 | 12 | 0.18 | 0.4 | 0.339 | 1 | 4.9 | 1.8 | 0.18 | 502
5 | C[P+](C)(Cc1ccc(CCc2ccc(C[P+](C)(C)c3ccccc3)cc2)cc1)c1ccccc1.[Br-].[Br-] | > 300 | 40 | 1.8 | 1.2 | 2.62 | 0.5 | 48.6 | 1 | 2.59 | > 110
6 | FC(F)(F)c1ccc([P+](Cc2ccc(Oc3ccc(C[P+](c4ccc(C(F)(F)F)cc4)(c4ccc(C(F)(F)F)cc4)c4ccc(C(F)(F)F)cc4)cc3)cc2)(c2ccc(C(F)(F)F)cc2)c2ccc(C(F)(F)F)cc2)cc1.[Br-].[Br-] | 174 |  | 0.28 | 5.26 | 0.32 | 1.2 | 9.93 | 1.3 | 0.24 | 723
7 | O=C(c1ccc(C[P+](c2ccccc2)(c2ccccc2)c2ccccn2)cc1)c1ccc(C[P+](c2ccccc2)(c2ccccc2)c2ccccn2)cc1.[Br-].[Br-] | > 300 | 24 | 1.33 | 0.607 | 1.43 | 1.9 | 14.6 | 2 | 0.7 | > 400
8 | O=C(c1ccc(C[P+](c2cccs2)(c2cccs2)c2cccs2)cc1)c1ccc(C[P+](c2cccs2)(c2cccs2)c2cccs2)cc1.[Br-].[Br-] | 260 | 58 | 0.33 | 0.29 | 0.52 | 1 | 16.6 | 1.6 | 0.33 | 785
9 | CCCCCC[P+](CCCCCC)(CCCCCC)Cc1ccc(C(=O)c2ccccc2)cc1.[Br-] | 13.4 | 15 | 0.022 | 0.103 | 0.008 | 1.9 | 1.61 | 0.7 | 0.011 | 1200
10 | Cc1ccc([P+](Cc2ccc(C(=O)c3ccccc3)cc2)(c2ccccc2)c2ccccc2)cc1.[Br-] | 76.8 | 29 | 0.1 | 0.267 | 0.15 | 0.7 | 7.72 | 1 | 0.15 | 504
11 | CCCCCCCC[P+](CCCCCCCC)(CCCCCCCC)Cc1ccc(C(=O)c2ccc(C[P+](CCCCCCCC)(CCCCCCCC)CCCCCCCC)cc2)cc1.[Br-].[Br-] | 27 | 5 | 0.045 | 0.22 | 0.061 | 1.1 | 1 | 1.4 | 0.042 | 639
12 | CC(C)C[P+](Cc1ccc(Oc2ccc(C[P+](CC(C)C)(CC(C)C)CC(C)C)cc2)cc1)(CC(C)C)CC(C)C.[Br-].[Br-] | > 300 |  | 1.06 | 1.62 | 0.8 | 1.8 | 51.1 | 1.3 | 0.59 | > 507
13 | FC(F)(F)c1ccc([P+](Cc2ccc(Cc3ccc(C[P+](c4ccc(C(F)(F)F)cc4)(c4ccc(C(F)(F)F)cc4)c4ccc(C(F)(F)F)cc4)cc3)cc2)(c2ccc(C(F)(F)F)cc2)c2ccc(C(F)(F)F)cc2)cc1.[Br-].[Br-] | 77.1 |  | 0.28 | 1.72 | 0.37 | 1.2 | 7.52 | 1.6 | 0.23 | 338
14 | Fc1c(F)c(F)c([P+](Cc2ccc(Oc3ccc(C[P+](c4ccccc4)(c4ccccc4)c4c(F)c(F)c(F)c(F)c4F)cc3)cc2)(c2ccccc2)c2ccccc2)c(F)c1F.[Br-].[Br-] | > 300 |  | 6.68 | 12.8 | 9.9 | 0.3 | 5.35 | 0.4 | 23.2 | > 10
15 | CC[P+](CC)(CC)Cc1ccc(Oc2ccc(C[P+](CC)(CC)CC)cc2)cc1.[Br-].[Br-] | > 300 |  | 36.6 | 31.9 | 34.9 | 1 | 102 | 1 | 36.5 | > 8
16 | C[P+](C)(Cc1ccc(Cc2ccc(C[P+](C)(C)c3ccccc3)cc2)cc1)c1ccccc1.[Br-].[Br-] | > 300 |  | 3.84 | 2.59 | 4.6 | 0.7 | > 142 | 0.8 | 5.45 | > 55
17 | CC[P+](CC)(Cc1ccc(C(=O)c2ccc(C[P+](CC)(CC)c3ccccc3)cc2)cc1)c1ccccc1.[Br-].[Br-] | > 300 |  | 15.2 | 2.9 | 17.8 | 1.8 | > 128 | 2.1 | 8.59 | > 35
18 | CC[P+](CC)(CC)Cc1ccc(Cc2ccc(C[P+](CC)(CC)CC)cc2)cc1.[Br-].[Br-] | > 300 |  | 19.3 | 18.7 | 18.5 | 0.9 | 48.3 | 0.9 | 21.5 | > 14
19 | O=C(c1ccc(C[P+](c2ccc(C(F)(F)F)cc2)(c2ccc(C(F)(F)F)cc2)c2ccc(C(F)(F)F)cc2)cc1)c1ccc(C[P+](c2ccc(C(F)(F)F)cc2)(c2ccc(C(F)(F)F)cc2)c2ccc(C(F)(F)F)cc2)cc1.[Br-].[Br-] | > 300 |  | 2.73 | 16.4 | 8.51 | 0.5 | 25 | 1.7 | 5.05 | > 60
20 | CC(C)C[P+](Cc1ccc(C(=O)c2ccc(C[P+](CC(C)C)(CC(C)C)CC(C)C)cc2)cc1)(CC(C)C)CC(C)C.[Br-].[Br-] | > 300 |  | 6.3 | 1.46 | 8.34 | 2.4 | > 116 | 3.2 | 2.62 | > 110
21 | C[P+](C)(Cc1ccc(C(=O)c2ccccc2)cc1)c1ccccc1.[Br-] | > 300 |  | 45.8 | 16.9 | 46.6 | 1.1 | > 241 | 1.1 | 42.7 | > 7
22 | CC(C)C[P+](Cc1ccc(C(=O)c2ccccc2)cc1)(CC(C)C)CC(C)C.[Br-] | > 300 |  | 6.28 | 4.48 | 6.1 | 1.1 | > 209 | 1 | 5.9 | > 50
